Laboratory results as given in ChEMBL document CHEMBL5724801, “EUbOPEN Chemogenomics Library - Multiplex” (2024).
Several values for one entry are separate records, joined by “and”; a condition that tells them apart may be missing. Identical values can stand only once.

System: HEK-293T
Assay: Multiplex assay against HEK293T
Type: toxicity, cell-based
Settings: human
Procedure, shortened: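 Imaging took place on a CQ1 microscope at 37°C and 5% CO2 once compound had been added to live cells stained at seeding with Hoechst33342, BioTracker Green Microtubule Cytoskeleton Dye, MitoTracker Red and Annexin V Alexa Fluor 680. CellPathfinder machine-learning gating classed cells as Hoechst high-intensity objects or normal cells, classed normal cells as having healthy, pyknosed or fragmented nuclei, and classed pyknosed cells as mitotic or apoptotic. Tubulin, mitochondrial-mass and membrane-permeability phenotypes are per cents of the healthy-nucleus cells.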

[1] = 12 h, 1 µM, compound concentration 1 uM
[2] = 12 h, 10 µM, compound concentration 10 uM
[3] = 24 h, 1 µM, compound concentration 1 uM
[4] = 24 h, 10 µM, compound concentration 10 uM
[5] = 48 h, 1 µM, compound concentration 1 uM
[6] = 48 h, 10 µM, compound concentration 10 uM

COCCNc1cc(NC(=O)N2CCCc3cc(CN4CCN(C)CC4=O)c(C=O)nc32)ncc1C#N [FGF401]
Population Apoptotic (%) [1]: 5.7% and 11.57%
Population Fragmented Nuclei (%) [1]: 1.49% and 2.8%
Population Hoechst High Intensity Objects (%) [1]: 0%
Population Membrane Permeable-Phenotype (%) [1]: 1.74% and 5.56%
Population Mitotic Cells (%) [1]: 94.3% and 88.43%
Population Normal (%) [1]: 100%
Population Pyknosed Nuclei (%) [1]: 47.16% and 84.62%
Population Tubulin-Different-Phenotype (%) [1]: 6.4% and 11.11%
Total Cell Count [1]: 335 and 143
Population Fragmented Nuclei (%) [2]: 2.52% and 7.02%
Population Hoechst High Intensity Objects (%) [2]: 0%
Population Membrane Permeable-Phenotype (%) [2]: 0.56% and 0%
Population Mitochondria Different-Phenotype (%) [2]: 28.09% and 26.67%
Population Mitotic Cells (%) [2]: 94.7% and 80.22%
Population Normal (%) [2]: 100%
Population Pyknosed Nuclei (%) [2]: 41.51% and 79.82%
Total Cell Count [2]: 318 and 114
Population Apoptotic (%) [3]: 13.08% and 17.17%
Population Fragmented Nuclei (%) [3]: 0.93% and 3.47%
Population Healthy Nuclei (%) [3]: 74.95% and 27.78%
Population Hoechst High Intensity Objects (%) [3]: 0%
Population Membrane Permeable-Phenotype (%) [3]: 1.49% and 2.5%
Population Mitochondria Different-Phenotype (%) [3]: 17.33% and 12.5%
Population Mitotic Cells (%) [3]: 86.92% and 82.83%
Population Normal (%) [3]: 100%
Population Pyknosed Nuclei (%) [3]: 24.12% and 68.75%
Population Tubulin-Different-Phenotype (%) [3]: 19.8% and 10%
Population Apoptotic (%) [4]: 12.61% and 19.59%
Population Fragmented Nuclei (%) [4]: 1.6% and 5.3%
Population Hoechst High Intensity Objects (%) [4]: 0%
Population Membrane Permeable-Phenotype (%) [4]: 1.05% and 3.57%
Population Mitochondria Different-Phenotype (%) [4]: 16.84% and 25%
Population Mitotic Cells (%) [4]: 87.39% and 80.41%
Population Normal (%) [4]: 100%
Population Tubulin-Different-Phenotype (%) [4]: 19.21% and 17.86%
Population Apoptotic (%) [5]: 7.89% and 20.99%
Population Fragmented Nuclei (%) [5]: 2.1% and 1.11%
Population Healthy Nuclei (%) [5]: 85.6% and 53.89%
Population Hoechst High Intensity Objects (%) [5]: 0%
Population Membrane Permeable-Phenotype (%) [5]: 6.24% and 0%
Population Mitochondria Different-Phenotype (%) [5]: 18.81% and 29.9%
Population Mitotic Cells (%) [5]: 92.11% and 79.01%
Population Normal (%) [5]: 100%
Population Fragmented Nuclei (%) [6]: 3.22% and 0%
Population Healthy Nuclei (%) [6]: 84.41% and 59.29%
Population Hoechst High Intensity Objects (%) [6]: 0% and 0.71%
Population Membrane Permeable-Phenotype (%) [6]: 4.23% and 1.2%
Population Mitochondria Different-Phenotype (%) [6]: 18.89% and 40.96%
Population Mitotic Cells (%) [6]: 94.37% and 80.7%
Population Normal (%) [6]: 100% and 99.29%

Cc1cc(C)c(NC(=O)C2CC3CCC2C3)c(C)c1 (stereo not given)
Population Apoptotic (%) [1]: 10.42% and 11.4%
Population Fragmented Nuclei (%) [1]: 4.2% and 7.23%
Population Healthy Nuclei (%) [1]: 55.46% and 24.1%
Population Hoechst High Intensity Objects (%) [1]: 0.83% and 0%
Population Membrane Permeable-Phenotype (%) [1]: 0.51% and 2.5%
Population Mitochondria Different-Phenotype (%) [1]: 38.89% and 22.5%
Population Mitotic Cells (%) [1]: 89.58% and 88.6%
Population Normal (%) [1]: 99.17% and 100%
Population Pyknosed Nuclei (%) [1]: 40.34% and 68.67%
Total Cell Count [1]: 360 and 166
Population Apoptotic (%) [2]: 15.2%
Population Fragmented Nuclei (%) [2]: 3.72% and 4.14%
Population Healthy Nuclei (%) [2]: 44.63% and 21.89%
Population Hoechst High Intensity Objects (%) [2]: 0.82% and 0%
Population Membrane Permeable-Phenotype (%) [2]: 0.93% and 2.7%
Population Mitochondria Different-Phenotype (%) [2]: 32.41% and 16.22%
Population Mitotic Cells (%) [2]: 84.8%
Population Normal (%) [2]: 99.18% and 100%
Population Pyknosed Nuclei (%) [2]: 51.65% and 73.96%
Total Cell Count [2]: 244 and 169
Population Apoptotic (%) [3]: 14.08% and 10%
Population Fragmented Nuclei (%) [3]: 1.7% and 6.43%
Population Healthy Nuclei (%) [3]: 74.19% and 29.24%
Population Hoechst High Intensity Objects (%) [3]: 0%
Population Membrane Permeable-Phenotype (%) [3]: 1.6% and 0%
Population Mitotic Cells (%) [3]: 85.92% and 90%
Population Normal (%) [3]: 100%
Population Pyknosed Nuclei (%) [3]: 24.11% and 64.33%
Population Tubulin-Different-Phenotype (%) [3]: 17.39% and 0%
Population Apoptotic (%) [4]: 17.76% and 15.52%
Population Fragmented Nuclei (%) [4]: 1.69% and 2.58%
Population Healthy Nuclei (%) [4]: 72.53% and 37.63%
Population Hoechst High Intensity Objects (%) [4]: 0%
Population Membrane Permeable-Phenotype (%) [4]: 0.33% and 1.37%
Population Mitochondria Different-Phenotype (%) [4]: 17.61% and 20.55%
Population Mitotic Cells (%) [4]: 82.24% and 84.48%
Population Normal (%) [4]: 100%
Population Pyknosed Nuclei (%) [4]: 25.78% and 59.79%
Population Tubulin-Different-Phenotype (%) [4]: 14.95% and 10.96%
Total Cell Count [4]: 415 and 194
Population Apoptotic (%) [5]: 8.16% and 13.89%
Population Fragmented Nuclei (%) [5]: 2.91% and 1.03%
Population Healthy Nuclei (%) [5]: 86.66% and 62.05%
Population Hoechst High Intensity Objects (%) [5]: 0% and 1.52%
Population Membrane Permeable-Phenotype (%) [5]: 4.67% and 2.48%
Population Mitochondria Different-Phenotype (%) [5]: 12.37% and 24.79%
Population Mitotic Cells (%) [5]: 91.84% and 86.11%
Population Normal (%) [5]: 100% and 98.48%
Population Apoptotic (%) [6]: 9.24% and 23.08%
Population Fragmented Nuclei (%) [6]: 2.94% and 2.43%
Population Healthy Nuclei (%) [6]: 84.08% and 71.26%
Population Hoechst High Intensity Objects (%) [6]: 0%
Population Membrane Permeable-Phenotype (%) [6]: 4.15% and 3.98%
Population Mitochondria Different-Phenotype (%) [6]: 20.62% and 28.98%
Population Mitotic Cells (%) [6]: 90.76% and 76.92%
Population Normal (%) [6]: 100%
Population Pyknosed Nuclei (%) [6]: 12.98% and 26.32%

Nc1nccc(-c2ccn3c(N)nccc23)n1
Population Apoptotic (%) [1]: 15.46% and 10.1%
Population Fragmented Nuclei (%) [1]: 3.18% and 4.55%
Population Healthy Nuclei (%) [1]: 68.79% and 31.17%
Population Hoechst High Intensity Objects (%) [1]: 0%
Population Membrane Permeable-Phenotype (%) [1]: 0.42% and 2.08%
Population Mitochondria Different-Phenotype (%) [1]: 32.35% and 27.08%
Population Mitotic Cells (%) [1]: 84.54% and 89.9%
Population Normal (%) [1]: 100%
Population Pyknosed Nuclei (%) [1]: 28.03% and 64.29%
Total Cell Count [1]: 346 and 154
Population Apoptotic (%) [2]: 15.73% and 12.77%
Population Fragmented Nuclei (%) [2]: 2.41% and 4.48%
Population Healthy Nuclei (%) [2]: 66.9% and 25.37%
Population Hoechst High Intensity Objects (%) [2]: 0.34% and 0%
Population Membrane Permeable-Phenotype (%) [2]: 1.03% and 0%
Population Mitochondria Different-Phenotype (%) [2]: 38.66% and 17.65%
Population Mitotic Cells (%) [2]: 84.27% and 87.23%
Population Normal (%) [2]: 99.66% and 100%
Population Pyknosed Nuclei (%) [2]: 30.69% and 70.15%
Total Cell Count [2]: 291 and 134
Population Apoptotic (%) [3]: 20.19% and 15.91%
Population Fragmented Nuclei (%) [3]: 1.49% and 2.84%
Population Healthy Nuclei (%) [3]: 76.43% and 34.75%
Population Hoechst High Intensity Objects (%) [3]: 0% and 2.08%
Population Membrane Permeable-Phenotype (%) [3]: 1.11% and 4.08%
Population Mitochondria Different-Phenotype (%) [3]: 17.78% and 20.41%
Population Mitotic Cells (%) [3]: 79.81% and 84.09%
Population Normal (%) [3]: 100% and 97.92%
Population Pyknosed Nuclei (%) [3]: 22.08% and 62.41%
Population Tubulin-Different-Phenotype (%) [3]: 14.44% and 12.24%
Population Apoptotic (%) [4]: 20.31% and 14.47%
Population Fragmented Nuclei (%) [4]: 1.23% and 6.87%
Population Healthy Nuclei (%) [4]: 79.14% and 35.11%
Population Hoechst High Intensity Objects (%) [4]: 0.61% and 0%
Population Membrane Permeable-Phenotype (%) [4]: 0% and 2.17%
Population Mitochondria Different-Phenotype (%) [4]: 20.93% and 19.57%
Population Mitotic Cells (%) [4]: 79.69% and 85.53%
Population Normal (%) [4]: 99.39% and 100%
Population Pyknosed Nuclei (%) [4]: 19.63% and 58.02%
Population Tubulin-Different-Phenotype (%) [4]: 11.63% and 8.7%
Total Cell Count [4]: 328 and 131
Population Apoptotic (%) [5]: 8% and 18.75%
Population Fragmented Nuclei (%) [5]: 5.17% and 4.03%
Population Healthy Nuclei (%) [5]: 89.44% and 63.76%
Population Hoechst High Intensity Objects (%) [5]: 0.11% and 0.67%
Population Membrane Permeable-Phenotype (%) [5]: 5.66% and 3.16%
Population Mitochondria Different-Phenotype (%) [5]: 18.92% and 21.05%
Population Mitotic Cells (%) [5]: 92% and 81.25%
Population Normal (%) [5]: 99.89% and 99.33%
Population Apoptotic (%) [6]: 20% and 39.39%
Population Fragmented Nuclei (%) [6]: 5.81% and 7.8%
Population Healthy Nuclei (%) [6]: 85.77% and 68.79%
Population Hoechst High Intensity Objects (%) [6]: 0.37% and 1.4%
Population Membrane Permeable-Phenotype (%) [6]: 1.31% and 2.06%
Population Mitochondria Different-Phenotype (%) [6]: 36.24% and 23.71%
Population Mitotic Cells (%) [6]: 80% and 60.61%
Population Normal (%) [6]: 99.63% and 98.6%
Population Pyknosed Nuclei (%) [6]: 8.43% and 23.4%
